# Measured values gathered from unrelated publications.
# Compare with care: the assays were run in different laboratories.
# Target: Serine/threonine-protein kinase Nek3 (NEK3, Homo sapiens, UniProt P51956)
# Residues used in one study (P51956 1-506): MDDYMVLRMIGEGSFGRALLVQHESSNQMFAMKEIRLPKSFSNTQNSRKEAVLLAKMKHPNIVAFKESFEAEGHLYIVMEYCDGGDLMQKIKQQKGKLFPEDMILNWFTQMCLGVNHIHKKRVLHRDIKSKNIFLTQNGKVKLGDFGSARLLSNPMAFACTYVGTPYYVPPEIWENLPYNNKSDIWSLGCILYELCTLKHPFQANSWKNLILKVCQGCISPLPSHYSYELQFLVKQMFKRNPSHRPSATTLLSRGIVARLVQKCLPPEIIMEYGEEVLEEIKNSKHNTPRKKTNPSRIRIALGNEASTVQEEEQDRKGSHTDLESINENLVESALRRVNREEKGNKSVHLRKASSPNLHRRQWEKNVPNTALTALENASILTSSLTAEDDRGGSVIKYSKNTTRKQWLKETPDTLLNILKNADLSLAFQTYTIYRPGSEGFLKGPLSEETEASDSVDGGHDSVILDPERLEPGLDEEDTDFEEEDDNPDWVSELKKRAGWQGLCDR
Compound,test,setting,measurement,result
COc1cccc2c(NCc3ccccc3)nc(-n3c(N)nc4ccccc43)nc12,"target engagement in cells, inhibitor, chemoproteomics",20 mM,inhibition,2.9%
Cc1sc(C(=O)NC2COC2)cc1-n1cc(NC(=O)Nc2c(F)cccc2Cl)cn1,"enzyme activity, inhibitor",10 µM,remaining activity,87.5%
CC(C)(O)[C@H]1CC[C@H](Nc2ccc3ncc(-c4cccc(C(F)(F)F)c4)n3n2)CC1,"enzyme activity, inhibitor",1 µM,remaining activity,91%
Nc1cnc(N2CCc3cc(S(=O)(=O)Nc4c(F)cc(Cl)cc4F)cc(N4CCCC4=O)c32)nc1,"cell-free assay, competition with immobilised ligand",1 µM,remaining binding,100%
O=C(Nc1cnn(-c2csc(C(=O)NC3COC3)c2)c1)Nc1ccccc1Cl,"enzyme activity, inhibitor",5 µM,remaining activity,103%
CO[C@@H](C)c1c(Nc2ccc([C@@H](N(C)C(=O)C3CCS(=O)(=O)CC3)C(F)(F)F)cc2)cnc2cc(Cl)nn12,"cell-free assay, competition with immobilised ligand",1 µM,remaining binding,61%
CCN(CC)c1ccc(C2=NNC(=O)CC2C)cc1[N+](=O)[O-] (stereo not shown),"enzyme activity, inhibitor",10 µM,remaining activity,90%
N#CCCc1ccc2c(c1)-c1[nH]c3ccc([N+](=O)[O-])cc3c1CC(=O)N2,cell-free assay,0.5 µM,remaining signal,104%
Cc1cnc(NC2CCOCC2)nc1-n1cnc(C(=O)NC(CN)c2cc(F)cc(Cl)c2)c1 (stereo not shown),"enzyme activity, inhibitor, radiometric",1 µM,remaining activity,65%
Cc1cc(NC(=O)c2cccc3cc(-c4cccc5[nH]nc(N)c45)ccc23)ccc1F,"enzyme activity, inhibitor",0.1 µM,activity vs control,83%
CCCCN(CCCC)C(=O)CN1C[C@@H](c2cc(OC)c3c(c2)OCO3)[C@H](C(=O)O)[C@H]1CC(C)(C)CCC,"cell-free assay, competition with immobilised ligand",1 µM,remaining binding,72.9%
CNC(=O)c1cc(Oc2ccc(NC(=O)Nc3ccc(Cl)c(C(F)(F)F)c3)cc2)ccn1,cell-free assay,0.5 µM,remaining signal,97.2%
CC(C)(C)c1nc2c(s1)c1nc(N)ncc1c1ccc(NS(=O)(=O)c3c(F)cccc3F)c(F)c12,"enzyme activity, inhibitor, radiometric",1 µM,remaining activity,118%
CS(=O)(=O)N1CCCC(NC(=O)[C@H](CCC2CCCCC2)NC(=O)c2ccc(CNC(=O)c3cnc4ccccn34)cc2)C1 (stereo partly shown),"cell-free assay, competition with immobilised ligand",0.1 µM,remaining binding,100%
Cc1ccc(Nc2nccc(N(C)c3ccc4c(C)n(C)nc4c3)n2)cc1S(N)(=O)=O,"enzyme activity, inhibitor",0.5 µM,remaining activity,94.2%
Cn1nc(C(=O)NCc2ccc(C(=O)O)cc2)cc1-c1ccc2[nH]ccc2c1,"cell-free assay, competition with immobilised ligand",0.1 µM,remaining binding,100%
Cc1ccc(NC(=O)c2ccc(C)c(C(F)(F)F)c2)cc1C#Cc1nn(C2CCC(O)CC2)c2ncnc(N)c12 (stereo not shown),cell-free assay,10 µM,remaining signal,102%
CNC(=O)c1ccc(Nc2ncc(C(F)(F)F)c(NCc3nccnc3N(C)S(C)(=O)=O)n2)cc1,"cell-free assay, competition with immobilised ligand",0.1 µM,remaining binding,100%
Cn1cnc(Br)c1C1=CN(c2ncnc3[nH]cnc23)CCS1,"enzyme activity, inhibitor, radiometric",50 nM,inhibition,14.7%
